Legend:
[1] = tested on: BT-549; experiment: Cytotoxicity against human BT549 cells assessed as cell growth at 10 uM after 48 hrs by SRB assay relative to control; format: functional; settings: BT-549, 48 h, read-out: Activity
Method in brief: (§1)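 NCI 60-cell-line primary screen. Test agent added once at 10⁻⁵ M, cultures incubated 48 h, end point by sulforhodamine B protein staining read spectrophotometrically. Value is percent growth of treated cells relative to untreated control cells.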

[2] = tested on: A549; experiment: Cytotoxicity against human A549 cells assessed as cell growth at 10 uM after 48 hrs by SRB assay relative to control; format: functional; settings: A549, 48 h, read-out: Activity
Method in brief: (§2)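 This was the NCI primary screen, with compound added once at 10⁻⁵ M and cultures incubated for 48 h. The endpoint was sulforhodamine B protein staining. Results are expressed as percent growth of treated cells relative to untreated control cells.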

[3] = tested on: UACC-62; experiment: Cytotoxicity against human UACC62 cells assessed as cell growth at 10 uM after 48 hrs by SRB assay relative to control; format: functional; settings: UACC-62, 48 h, read-out: Activity
Method in brief: (§3)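 Single-dose NCI screen: compound at 10⁻⁵ M added to tumor cell cultures and incubated for 48 h. The SRB protein-binding dye end point was read spectrophotometrically. Results are percent growth of treated cells relative to untreated controls.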

[4] = tested on: SF-295; experiment: Cytotoxicity against human SF295 cells after 48 hrs by SRB assay; format: functional; settings: SF-295, 48 h
Method in brief: (§4)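 This was the NCI 60-cell-line five-dose screen, using 10-fold dilutions from 100 to 0.01 μM and continuous 48-h exposure. Growth was read by sulforhodamine B protein staining relative to time-zero and untreated controls. […] Where an endpoint was not reached, the value was given as beyond the range tested.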

[5] = tested on: Hs-578T; experiment: Cytotoxicity against human Hs578T cells assessed as cell growth at 10 uM after 48 hrs by SRB assay relative to control; format: functional; settings: read-out: Activity; method in brief: as §1
[6] = tested on: K562; experiment: Cytotoxicity against human K562 cells after 48 hrs by SRB assay; format: functional; settings: K562, 48 h; method in brief: as §4
[7] = tested on: HOP-92; experiment: Cytotoxicity against human HOP92 cells after 48 hrs by SRB assay; format: functional; settings: HOP-92, 48 h; method in brief: as §4
[8] = tested on: KM12; experiment: Cytotoxicity against human KM12 cells assessed as cell growth at 10 uM after 48 hrs by SRB assay relative to control; format: functional; settings: KM12, 48 h, read-out: Activity; method in brief: as §2
[9] = tested on: MOLT-4; experiment: Cytotoxicity against human MOLT4 cells assessed as cell growth at 10 uM after 48 hrs by SRB assay relative to control; format: functional; settings: MOLT-4, 48 h, read-out: Activity; method in brief: as §2
[10] = tested on: A498; experiment: Cytotoxicity against human A498 cells after 48 hrs by SRB assay; format: functional; settings: A498, 48 h; method in brief: as §4
[11] = tested on: SK-MEL-5; experiment: Cytotoxicity against human SK-MEL-5 cells after 48 hrs by SRB assay; format: functional; settings: SK-MEL-5, 48 h
Method in brief: (§5)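 NCI 60-cell-line panel, five 10-fold concentrations from 100 μM to 0.01 μM (10⁻⁴ to 10⁻⁸ M) with 48-h continuous exposure. Growth was read by SRB protein staining against time-zero and untreated controls. […] Values beyond the tested range are expressed as greater or less than the limit.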

[12] = tested on: NCI-H522; experiment: Cytotoxicity against human NCI-H522 cells assessed as cell growth at 10 uM after 48 hrs by SRB assay relative to control; format: functional; settings: NCI-H522, 48 h, read-out: Activity; method in brief: as §2
[13] = tested on: U-251; experiment: Cytotoxicity against human U251 cells after 48 hrs by SRB assay; format: functional; settings: U-251, 48 h; method in brief: as §5
[14] = tested on: SF-539; experiment: Cytotoxicity against human SF539 cells after 48 hrs by SRB assay; format: functional; settings: SF-539, 48 h; method in brief: as §4
[15] = tested on: NCI-H322M; experiment: Cytotoxicity against human NCI-H322M cells after 48 hrs by SRB assay; format: functional; method in brief: as §4
[16] = tested on: BT-549; experiment: Cytotoxicity against human BT549 cells after 48 hrs by SRB assay; format: functional; settings: BT-549, 48 h; method in brief: as §4
[17] = tested on: K562; experiment: Cytotoxicity against human K562 cells assessed as cell growth at 10 uM after 48 hrs by SRB assay relative to control; format: functional; settings: K562, 48 h, read-out: Activity; method in brief: as §2
[18] = tested on: HCT-116; experiment: Cytotoxicity against human HCT116 cells after 48 hrs by SRB assay; format: functional; settings: HCT-116, 48 h; method in brief: as §4
[19] = tested on: SF-295; experiment: Cytotoxicity against human SF295 cells assessed as cell growth at 10 uM after 48 hrs by SRB assay relative to control; format: functional; settings: SF-295, 48 h, read-out: Activity; method in brief: as §2
[20] = tested on: T47D; experiment: Cytotoxicity against human T47D cells assessed as cell growth at 10 uM after 48 hrs by SRB assay relative to control; format: functional; settings: read-out: Activity; method in brief: as §3
[21] = tested on: PC-3; experiment: Cytotoxicity against human PC3 cells after 48 hrs by SRB assay; format: functional; settings: PC-3, 48 h; method in brief: as §4
[22] = tested on: RPMI-8226; experiment: Cytotoxicity against human RPMI8226 cells assessed as cell growth at 10 uM after 48 hrs by SRB assay relative to control; format: functional; settings: RPMI-8226, 48 h, read-out: Activity; method in brief: as §2
[23] = Cytotoxicity against human Hs 578T cells after 48 hrs by SRB assay; format: functional; method in brief: as §4
[24] = tested on: NCI-H460; experiment: Cytotoxicity against human NCI-H460 cells assessed as cell growth at 10 uM after 48 hrs by SRB assay relative to control; format: functional; settings: NCI-H460, 48 h, read-out: Activity; method in brief: as §1
[25] = tested on: CCRF-CEM; experiment: Cytotoxicity against human CCRF-CEM cells assessed as cell growth at 10 uM after 48 hrs by SRB assay relative to control; format: functional; settings: read-out: Activity; method in brief: as §2
[26] = tested on: T47D; experiment: Cytotoxicity against human T47D cells after 48 hrs by SRB assay; format: functional; method in brief: as §5
[27] = tested on: Trypanosoma cruzi; experiment: Antitrypanosomal activity against […] form of Trypanosoma cruzi Y infected in monkey […] cells assessed as parasite growth inhibition after 15 hrs by trypan blue staining-based hemocytometric analysis; format: functional, organism-based
[28] = tested on: RPMI-8226; experiment: Cytotoxicity against human RPMI8226 cells after 48 hrs by SRB assay; format: functional; settings: RPMI-8226, 48 h; method in brief: as §4
[29] = tested on: HL-60(TB); experiment: Cytotoxicity against human HL-60(TB) cells assessed as cell growth at 10 uM after 48 hrs by SRB assay relative to control; format: functional; settings: HL-60, 48 h, read-out: Activity; method in brief: as §2
[30] = tested on: UACC-62; experiment: Cytotoxicity against human UACC62 cells after 48 hrs by SRB assay; format: functional; settings: UACC-62, 48 h; method in brief: as §5
[31] = tested on: MCF7; experiment: Cytotoxicity against human MCF7 cells assessed as cell growth at 10 uM after 48 hrs by SRB assay relative to control; format: functional; settings: MCF7, 48 h, read-out: Activity; method in brief: as §2
[32] = tested on: HL-60(TB); experiment: Cytotoxicity against human HL-60(TB) cells after 48 hrs by SRB assay; format: functional; settings: HL-60, 48 h; method in brief: as §4
[33] = tested on: MCF7; experiment: Cytotoxicity against human MCF7 cells after 48 hrs by SRB assay; format: functional; settings: MCF7, 48 h; method in brief: as §4
[34] = tested on: MDA-MB-435; experiment: Cytotoxicity against human MDA-MB-435 cells assessed as cell growth at 10 uM after 48 hrs by SRB assay relative to control; format: functional; settings: MDA-MB-435, 48 h, read-out: Activity; method in brief: as §2
[35] = tested on: SR; experiment: Cytotoxicity against human SR cells after 48 hrs by SRB assay; format: functional; method in brief: as §5
[36] = tested on: PC-3; experiment: Cytotoxicity against human PC3 cells assessed as cell growth at 10 uM after 48 hrs by SRB assay relative to control; format: functional; settings: PC-3, 48 h, read-out: Activity; method in brief: as §2
[37] = tested on: SR; experiment: Cytotoxicity against human SR cells assessed as cell growth at 10 uM after 48 hrs by SRB assay relative to control; format: functional; settings: read-out: Activity; method in brief: as §3
[38] = tested on: MOLT-4; experiment: Cytotoxicity against human MOLT4 cells after 48 hrs by SRB assay; format: functional; settings: MOLT-4, 48 h; method in brief: as §4
[39] = tested on: MDA-MB-435; experiment: Cytotoxicity against human MDA-MB-435 cells after 48 hrs by SRB assay; format: functional; settings: MDA-MB-435, 48 h; method in brief: as §4
[40] = tested on: OVCAR-3; experiment: Cytotoxicity against human OVCAR3 cells after 48 hrs by SRB assay; format: functional; settings: OVCAR-3, 48 h; method in brief: as §4
[41] = tested on: A549; experiment: Cytotoxicity against human A549 cells after 48 hrs by SRB assay; format: functional; settings: A549, 48 h; method in brief: as §4
[42] = tested on: HCT-15; experiment: Cytotoxicity against human HCT15 cells after 48 hrs by SRB assay; format: functional; settings: HCT-15, 48 h; method in brief: as §4
[43] = tested on: DU-145; experiment: Cytotoxicity against human DU145 cells after 48 hrs by SRB assay; format: functional; settings: DU-145, 48 h; method in brief: as §4
[44] = tested on: NCI-H460; experiment: Cytotoxicity against human NCI-H460 cells after 48 hrs by SRB assay; format: functional; settings: NCI-H460, 48 h; method in brief: as §4

`O=C1NC(=O)/C(=C/C(=O)N2N=C(c3ccc4ccccc4c3)CC2c2ccc(Cl)cc2)S1` (stereo not drawn) gave a growth at 10 µM [1] of 34.2%, a growth at 10 µM [2] of 30% and a growth at 10 µM [3] of 32.8%. The GI50 [4] was 2.45 µM, the TGI [4] was 9.12 µM and the growth at 10 µM [5] was 35.6%. For the same compound, the GI50 [6] was 1.9 µM, the TGI [6] was 11.2 µM and the GI50 [7] was 1.17 µM. For the same compound, the TGI [7] was 9.72 µM, the growth at 10 µM [8] was 25.8% and the growth at 10 µM [9] was 11.5%. For the same compound, the GI50 [10] was 1.41 µM, the TGI [10] was 5.38 µM and the GI50 [11] was 2.09 µM. For the same compound, the TGI [11] was 22.5 µM, the growth at 10 µM [12] was 23.2% and the GI50 [13] was 2.58 µM. It also gave a TGI [13] of 13.2 µM, a GI50 [14] of 2.43 µM and a TGI [14] of 5.79 µM. For the same compound, the GI50 [15] was 2.89 µM, the TGI [15] was 100 µM and the GI50 [16] was 2.16 µM. It also gave a TGI [16] of 7.75 µM, a growth at 10 µM [17] of 24.6% and a GI50 [18] of 3.01 µM. The TGI [18] was 13.9 µM, the growth at 10 µM [19] was -5.27% and the growth at 10 µM [20] was 39.3%. It also gave a GI50 [21] of 4.94 µM, a TGI [21] of 100 µM and a growth at 10 µM [22] of 2.48%. It also gave a GI50 [23] of 1.94 µM, a TGI [23] of 8.26 µM and a growth at 10 µM [24] of 25.9%. The growth at 10 µM [25] was 16.7%, the GI50 [26] was 1.53 µM and the TGI [26] was 9.4 µM. For the same compound, the IC50 [27] was 0.3 µM, the GI50 [28] was 1.97 µM and the TGI [28] was 5.88 µM. It also gave a growth at 10 µM [29] of 13.5%, a GI50 [30] of 2.66 µM and a TGI [30] of 12.8 µM. It also gave a growth at 10 µM [31] of 34.4%, a GI50 [32] of 3.2 µM and a TGI [32] of 6.48 µM. It also gave a GI50 [33] of 2.53 µM, a TGI [33] of 14.1 µM and a growth at 10 µM [34] of 39.5%. For the same compound, the GI50 [35] was 1.98 µM, the TGI [35] was 5.92 µM and the growth at 10 µM [36] was 36%. It also gave a growth at 10 µM [37] of 10.6%, a GI50 [38] of 1.64 µM and a GI50 [39] of 2.7 µM. The TGI [39] was 16.5 µM, the GI50 [40] was 2.9 µM and the TGI [40] was 10.6 µM. The GI50 [41] was 3.06 µM, the TGI [41] was 100 µM and the GI50 [42] was 2.41 µM. The TGI [42] was 100 µM, the GI50 [43] was 4.27 µM and the TGI [43] was 100 µM. The GI50 [44] was 1.89 µM and the TGI [44] was 4.7 µM.

Source: ChEMBL document CHEMBL2412956, “Synthesis and biological activity evaluation of 5-pyrazoline substituted 4-thiazolidinones” (Eur J Med Chem, 2013)
